High-throughput results deposited in PubChem by several laboratories.
Lmaj promast: inhibitors of Leishmania major promastigote growth; Leishmania major promastigotes, resazurin fluorescence viability; inhibition, % at 10 µM; actives 9% (n = 200,000); in the data active = inhibition above about 50%;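 note: promastigotes grown with compound for 44 hours at 28 °C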
Mdm2 MdmX PPI: inhibitors of human Mdm2/MdmX interaction; SaOS-2 split-luciferase Mdm2/MdmX complementation, luminescence; inhibition, % at 8 µM; actives 3% (n = 330,000);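 active = inhibition of at least 50% at 8 µM in the primary screen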
Target sequence (O15151 whole entry, looked up): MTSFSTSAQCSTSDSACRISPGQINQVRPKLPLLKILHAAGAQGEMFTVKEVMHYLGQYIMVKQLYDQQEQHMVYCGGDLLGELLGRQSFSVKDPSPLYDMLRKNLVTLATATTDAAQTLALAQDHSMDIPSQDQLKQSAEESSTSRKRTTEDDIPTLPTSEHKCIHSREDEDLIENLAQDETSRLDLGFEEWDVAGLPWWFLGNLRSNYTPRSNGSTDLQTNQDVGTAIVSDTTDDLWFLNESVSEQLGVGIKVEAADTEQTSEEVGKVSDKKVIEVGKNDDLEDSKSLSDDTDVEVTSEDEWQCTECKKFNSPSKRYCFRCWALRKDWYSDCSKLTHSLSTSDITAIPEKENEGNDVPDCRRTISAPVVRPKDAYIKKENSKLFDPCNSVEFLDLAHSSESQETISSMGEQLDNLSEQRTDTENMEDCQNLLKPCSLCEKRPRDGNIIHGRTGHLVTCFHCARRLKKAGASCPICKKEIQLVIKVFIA
Target sequence (Q00987 whole entry, looked up): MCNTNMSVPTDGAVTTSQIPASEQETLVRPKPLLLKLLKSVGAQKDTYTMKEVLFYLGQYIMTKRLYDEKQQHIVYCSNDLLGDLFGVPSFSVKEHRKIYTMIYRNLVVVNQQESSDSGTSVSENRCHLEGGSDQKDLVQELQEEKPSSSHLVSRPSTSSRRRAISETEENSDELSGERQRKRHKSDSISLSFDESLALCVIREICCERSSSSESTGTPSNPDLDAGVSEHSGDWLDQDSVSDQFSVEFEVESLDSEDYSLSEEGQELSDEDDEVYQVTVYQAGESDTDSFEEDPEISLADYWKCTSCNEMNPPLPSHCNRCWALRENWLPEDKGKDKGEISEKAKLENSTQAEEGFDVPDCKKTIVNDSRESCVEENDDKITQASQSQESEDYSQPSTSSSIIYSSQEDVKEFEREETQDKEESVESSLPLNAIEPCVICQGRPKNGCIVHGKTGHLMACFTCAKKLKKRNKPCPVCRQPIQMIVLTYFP
SKKanGAS inh: inhibitors of SKKanGAS S. pyogenes growth in kanamycin (SK-promoter or general growth effect). BacTiter-Glo, 6 h. inhibition, % at 7.5 µM. actives 1.3% (n = 300,000). AID 1662;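 active = mean replicate score, as percent of positive control median, at least 50; inconclusive = mean below 50 but one replicate at or above 50; inactive = mean and every replicate below 50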;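 note: strain carries kanamycin resistance gene driven by streptokinase promoter and grows in 40 µg/ml kanamycin; loss of luminescence reflects streptokinase promoter inhibition or plain growth inhibition; 0% = median of DMSO wells and 100% = positive control at its reference dose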
T cruzi repl: blocks replication of Trypanosoma cruzi; T. cruzi beta-gal in NIH3T3, luminescence, 90 h; inhibition, % (no concentration beside the values); actives 1.4% (n = 300,000);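 active = mean inhibition across valid replicates above about 55%, limit read from the data; inconclusive = mean below that limit but half or more replicates reach it; inactive = mean below it, under half of replicates reach it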;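 note: signal also drops with host cell toxicity which is not excluded here; 0% = plate median of DMSO wells and 100% = zero luminescence signal; higher percent means less beta-gal luminescence so fewer parasites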
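Incubation – ≥90 h infection period, 3 h prior cell attachment · System – NIH/3T3 fibroblasts plus reporter T. cruzi · Doses – compound pinned at 50 nL/well, DMSO · Read-out basis – percent inhibition of parasite-derived β-gal signal · Signal – luminescent β-galactosidase signal after 60 min lysis · Also added – 5000 T. cruzi trypomastigotes/well · Medium – Low-serum DMEM with 2% FBS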
CSC inhib: cancer stem cell inhibition | cancer stem cell-like cells viability, luminescence | inhibition, % at 7.5 µM | AID 2717 | actives 1.1% (n = 300,000); in the data active = inhibition above about 75%; inconclusive = no clear call, values can overlap the other calls; tested in HMLE shEcad cells
Beta apoptosis: beta cell apoptosis inhibition; INS-1E cytokine-induced death, ATP luminescence, 48 h; percent of positive-control rescue, neutral wells zero; protection from apoptosis, % (concentration not given with the values); actives 0.8% (n = 300,000);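 active = Every replicate reaches about 75%, or at least half do and their mean reaches it too, limit read from the data; inconclusive = At least half of replicates reach the limit but their mean does not; inactive = Under half of replicates reach the limit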;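 note: 0% = cytokine-treated negative control wells and 100% = positive control rescue; higher means more ATP so stronger rescue from cytokine killing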
An asterisk follows results filed as active. Only some compounds are listed: those with a hit (about 9.4% of all), similar ones and a draw of the others.

What do the screens show for `CC(=O)NCc1ccc(C(=O)CCl)cc1`?
Lmaj promast: 93*; Mdm2 MdmX PPI: -4; SKKanGAS inh: -6; T cruzi repl: 61*; CSC inhib: -1; Beta apoptosis: -33

How did CCn1c(C)nc2cc(C(=O)N=Nc3c(O)[nH]c4c(C)cc(C)cc34)ccc21 do in these assays?
Lmaj promast: -2; Mdm2 MdmX PPI: 22; SKKanGAS inh: 15; T cruzi repl: 27; CSC inhib: 20; Beta apoptosis: 20

What do the screens show for `COc1ccc(-c2cc(CCC(=O)N3CCN(c4cc(C)ccc4C)CC3)on2)cc1`?
Mdm2 MdmX PPI: 8

What do the screens show for `CCC[N+]1(CC#CCC(c2ccccc2)c2ccccc2)CCCCC1`?
Mdm2 MdmX PPI: 49; SKKanGAS inh: -1; T cruzi repl: 64*; CSC inhib: 34; Beta apoptosis: 105*

What do the screens show for `COc1ccc(/C=C2\SC(=S)N(NC(=O)c3ccncc3)C2=O)cc1OC`?
Lmaj promast: -4; Mdm2 MdmX PPI: 18; SKKanGAS inh: -9; T cruzi repl: 4; CSC inhib: -6; Beta apoptosis: 4

How did Cc1ccccc1NC(=O)c1nn(C)c2c1CS(=O)(=O)c1ccccc1-2 do in these assays?
Mdm2 MdmX PPI: 3; SKKanGAS inh: 1; T cruzi repl: 1; CSC inhib: -1; Beta apoptosis: -2

What do the screens show for `COc1ccc(S(=O)(=O)CCC(=O)Nc2cccc(OC)c2)cc1`?
Lmaj promast: -9; Mdm2 MdmX PPI: -17; SKKanGAS inh: 7; T cruzi repl: 11; Beta apoptosis: 3

How did CC(C)C(c1nnnn1C1CCCCC1)N1CCc2ccccc21 (stereo not given) do in these assays?
Lmaj promast: 16; Mdm2 MdmX PPI: 12; SKKanGAS inh: 0; T cruzi repl: 20; CSC inhib: -7; Beta apoptosis: 14

What do the screens show for `CN1/C(=C\C=N\NC(=O)c2ccccc2Br)C(C)(C)c2ccccc21`?
Lmaj promast: 50*; Mdm2 MdmX PPI: 14; SKKanGAS inh: 4; T cruzi repl: 18; CSC inhib: 11; Beta apoptosis: 57

Results for Oc1ccc(Cl)cc1C1=NNC(c2cccs2)C1 (stereo not given) ?
Mdm2 MdmX PPI: 23; SKKanGAS inh: 61*; T cruzi repl: -18; CSC inhib: 28; Beta apoptosis: 6

What do the screens show for `Cc1cc(NC(=O)/C=C/c2ccccc2Cl)n(-c2nc3ccccc3[nH]2)n1`?
Lmaj promast: 8; Mdm2 MdmX PPI: -8; SKKanGAS inh: 81*; T cruzi repl: 47; CSC inhib: 37; Beta apoptosis: 38

How did Cc1ccc(S(=O)(=O)NC2=NCN(CC(=O)O)CN2)cc1 do in these assays?
Mdm2 MdmX PPI: -4; SKKanGAS inh: -5; T cruzi repl: -8; CSC inhib: 10; Beta apoptosis: -1

How did OC(COc1ccc2ccccc2c1Br)Cn1ccnc1 (stereo not given) do in these assays?
Lmaj promast: 98*; Mdm2 MdmX PPI: 14; SKKanGAS inh: 6; T cruzi repl: 63*; CSC inhib: -9; Beta apoptosis: -1

Results for Cc1cc(-c2nnc(SCC(=O)Nc3ccccc3Cl)n2C)no1 ?
Mdm2 MdmX PPI: -1; SKKanGAS inh: 1; T cruzi repl: 1; CSC inhib: -8; Beta apoptosis: -8

How did O=C(NCCCN1CCOCC1)c1ccc(CSc2ccc(Cl)cc2)cc1 do in these assays?
Lmaj promast: 97*; Mdm2 MdmX PPI: -5; SKKanGAS inh: 0; T cruzi repl: 31; CSC inhib: 76*; Beta apoptosis: -1

What do the screens show for `O=C(c1ccco1)N1CCN(C(c2ccc(Cl)cc2)c2nnnn2CC2CCCO2)CC1` (stereo not given)?
Lmaj promast: 63*; Mdm2 MdmX PPI: 9; SKKanGAS inh: 3; T cruzi repl: -9; CSC inhib: -8; Beta apoptosis: -5

Results for CCCOC(=O)/C(=C\c1ccc([N+](=O)[O-])o1)NC(=O)c1ccccc1 ?
Lmaj promast: 96*; Mdm2 MdmX PPI: 1; SKKanGAS inh: 1; T cruzi repl: 51; CSC inhib: 0; Beta apoptosis: -1

What do the screens show for `COc1cc(F)c(C2=CC(=O)C[C@H](c3ccc(Cl)cc3)C2)cc1F`?
Mdm2 MdmX PPI: 13; CSC inhib: 78*; Beta apoptosis: 2
